# ChEMBL document CHEMBL1154352, “Toll-like receptor 7 selective synthetic oligoribonucleotide agonists: synthesis and structure-activity relationship studies” (J Med Chem, 2009)
# The source made the active and inactive calls. No cut-off for these calls is given here.
# Experiments:
# [1] = Metabolic stability in human serum assessed as full length product remaining after 10 mins by HPLC; type: ADME, cell-free; details: read-out: Stability
# Outline: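 About 0.5 A260 units compound in 1% human serum in PBS, 37 °C; aliquot taken at 10 min, analysed by anion-exchange HPLC for percent intact full-length product.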
# [2] = species on record: Homo sapiens; test: Immunostimulatory activity in human mDC assessed as induction of TNFalpha at 100 ug/ml after 24 hrs; type: functional
# Outline: (§1)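 Human mDCs isolated from PBMCs by CD19+ B-cell depletion then BDCA1 positive selection; plated at 1 × 10^6 cells/mL, compounds in PBS, 37 °C for 24 h; supernatant cytokines by human Luminex multiplex. Representative of four independent experiments.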
# [3] = test system: PBMC; test: Immunomodulatory activity in human PBMC assessed as induction of MIP1alpha at 50 ug/ml after 24 hrs; type: functional, cell-based
# Outline: (§2)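 Human PBMCs plated at 5 × 10^6 cells/mL; compounds dissolved in PBS added at various concentrations, 37 °C for 24 h. Supernatant cytokines/chemokines quantified with human Luminex multiplex kit.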
# [4] = test system: PBMC; test: Immunomodulatory activity in human PBMC assessed as induction of MIP1alpha after 24 hrs; type: functional, cell-based; outline: as §2
# [5] = species on record: Homo sapiens; test: Immunostimulatory activity in human pDC assessed as induction of IP10 at 100 ug/ml after 24 hrs; type: functional
# Outline: (§3)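 Human pDCs plated at 1 × 10^6 cells/mL; compounds in PBS added, 37 °C for 24 h; supernatant cytokines/chemokines by human Luminex multiplex kit.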
# [6] = species on record: Homo sapiens; test: Immunostimulatory activity in human pDC assessed as induction of IL6 at 100 ug/ml after 24 hrs; type: functional; outline: as §3
# [7] = test system: PBMC; test: Immunomodulatory activity in human PBMC assessed as induction of MCP1 at 50 ug/ml after 24 hrs; type: functional, cell-based; outline: as §2
# [8] = species on record: Homo sapiens; test: Immunostimulatory activity in human mDC assessed as induction of IL6 at 100 ug/ml after 24 hrs; type: functional; outline: as §1
# [9] = test system: Mus musculus; test: Immunomodulatory activity in C57BL/6 mouse assessed as induction of IL12 release at 25 mg/kg, sc after 2 hrs by ELISA; type: functional, organism-based; design: dose 25 mg/kg
# Outline: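 Female C57BL/6 wild-type mice, 5–8 weeks old, n=3; compounds given subcutaneously at 10 or 25 mg/kg. Retro-orbital blood at 2 h; serum cytokines by mouse Luminex multiplex or IL-12 ELISA.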
# [10] = test system: PBMC; test: Immunomodulatory activity in human PBMC assessed as induction of IL1-beta at 50 ug/ml after 24 hrs; type: functional, cell-based; outline: as §2
# [11] = test system: PBMC; test: Immunomodulatory activity in human PBMC assessed as induction of TNFalpha at 50 ug/ml after 24 hrs; type: functional, cell-based; outline: as §2
# [12] = test system: PBMC; test: Immunomodulatory activity in human PBMC assessed as induction of MCP1 after 24 hrs; type: functional, cell-based; outline: as §2
# [13] = test system: PBMC; test: Immunomodulatory activity in human PBMC assessed as induction of IP10 at 50 ug/ml after 24 hrs; type: functional, cell-based; outline: as §2
# [14] = test system: PBMC; test: Immunomodulatory activity in human PBMC assessed as induction of MIP1beta at 50 ug/ml after 24 hrs; type: functional, cell-based; outline: as §2
# [15] = test system: PBMC; test: Immunomodulatory activity in human PBMC assessed as induction of IFNalpha at 50 ug/ml after 24 hrs; type: functional, cell-based; outline: as §2
# [16] = test system: PBMC; test: Immunomodulatory activity in human PBMC assessed as induction of IL10 after 24 hrs; type: functional, cell-based; outline: as §2
# [17] = test system: PBMC; test: Immunomodulatory activity in human PBMC assessed as induction of IFNalpha after 24 hrs; type: functional, cell-based; outline: as §2
# [18] = biological target: T1, Toll-like receptor 8 (Homo sapiens) (UniProt Q9NR97); test: Activation of human TLR8 expressed in HEK293XL assessed as fold induction of NF-kappaB activity at 50 ug/ml after 18 hrs by reporter gene assay relative to control
# T1 sequence (whole entry): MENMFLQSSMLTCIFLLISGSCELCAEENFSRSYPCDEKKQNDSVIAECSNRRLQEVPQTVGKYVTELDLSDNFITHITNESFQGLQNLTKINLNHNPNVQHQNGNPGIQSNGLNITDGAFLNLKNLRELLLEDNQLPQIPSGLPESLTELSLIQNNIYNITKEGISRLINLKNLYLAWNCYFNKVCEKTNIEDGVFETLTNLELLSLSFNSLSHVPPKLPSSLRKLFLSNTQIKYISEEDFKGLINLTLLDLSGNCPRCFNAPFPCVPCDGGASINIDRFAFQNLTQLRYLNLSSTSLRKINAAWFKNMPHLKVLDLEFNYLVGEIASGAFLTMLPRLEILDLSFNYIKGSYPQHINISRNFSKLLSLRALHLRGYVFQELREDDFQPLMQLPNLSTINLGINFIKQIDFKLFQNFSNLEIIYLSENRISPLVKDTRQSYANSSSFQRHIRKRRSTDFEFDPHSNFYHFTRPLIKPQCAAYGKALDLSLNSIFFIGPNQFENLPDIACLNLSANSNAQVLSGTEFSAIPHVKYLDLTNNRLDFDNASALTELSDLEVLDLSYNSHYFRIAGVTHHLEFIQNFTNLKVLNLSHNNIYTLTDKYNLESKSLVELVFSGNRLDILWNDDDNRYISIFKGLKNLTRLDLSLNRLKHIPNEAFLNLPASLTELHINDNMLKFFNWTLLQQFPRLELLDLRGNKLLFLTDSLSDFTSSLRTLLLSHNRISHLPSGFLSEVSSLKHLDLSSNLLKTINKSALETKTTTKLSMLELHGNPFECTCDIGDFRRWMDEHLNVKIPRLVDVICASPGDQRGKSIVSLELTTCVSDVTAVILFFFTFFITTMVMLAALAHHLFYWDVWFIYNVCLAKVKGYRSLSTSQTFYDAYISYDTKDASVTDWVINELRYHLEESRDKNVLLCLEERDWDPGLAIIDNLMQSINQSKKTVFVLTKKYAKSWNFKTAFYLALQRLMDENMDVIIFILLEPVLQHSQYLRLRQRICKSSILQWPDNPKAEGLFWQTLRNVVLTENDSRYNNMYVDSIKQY
# Outline: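 HEK293 cells stably expressing human TLR7 or TLR8, transiently transfected with SEAP reporter plasmid; medium replaced, SIMRA compounds added, 18 h incubation. Supernatant SEAP measured by QuantiBlue; expressed as fold increase in NF-κB activity over PBS control. Tabulated data at 50 μg/mL, representative of three independent experiments.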
# [19] = species on record: Homo sapiens; test: Immunostimulatory activity in human mDC assessed as induction of IP10 at 100 ug/ml after 24 hrs; type: functional; outline: as §1
# [20] = species on record: Homo sapiens; test: Immunostimulatory activity in human mDC assessed as induction of IFNalpha at 100 ug/ml after 24 hrs; type: functional; outline: as §1
# [21] = species on record: Homo sapiens; test: Immunostimulatory activity in human pDC assessed as induction of IFNalpha at 100 ug/ml after 24 hrs; type: functional; outline: as §3
# [22] = test system: PBMC; test: Immunomodulatory activity in human PBMC assessed as induction of IL12 at 50 ug/ml after 24 hrs; type: functional, cell-based; outline: as §2
# [23] = test system: PBMC; test: Immunomodulatory activity in human PBMC assessed as induction of IL6 at 50 ug/ml after 24 hrs; type: functional, cell-based; outline: as §2
# [24] = test system: PBMC; test: Immunomodulatory activity in human PBMC assessed as induction of TNFalpha after 24 hrs; type: functional, cell-based; outline: as §2
# [25] = species on record: Homo sapiens; test: Immunostimulatory activity in human mDC assessed as induction of IL12 at 100 ug/ml after 24 hrs; type: functional; outline: as §1
# [26] = test system: PBMC; test: Immunomodulatory activity in human PBMC assessed as induction of IL6 after 24 hrs; type: functional, cell-based; outline: as §2
remaining at 10 min [1] [%],fold change (FC) [18],Structure (SMILES),Activity [2],Activity [3] [pg/mL],Activity [4],Activity [5],Activity [6],Activity [7] [pg/mL],Activity [8],Activity [9],Activity [10] [pg/mL],Activity [11] [pg/mL],Activity [12],Activity [13] [pg/mL],Activity [14] [pg/mL],Activity [15] [pg/mL],Activity [16],Activity [17],Activity [19],Activity [20],also measured
87,0.4,Nc1ccn([C@@H]2O[C@H](COP(=O)(S)O[C@H]3[C@@H](O)[C@H](n4cnc5c(N)ncnc54)O[C@@H]3COP(=O)(S)O[C@H]3[C@@H](O)[C@H](n4cnc5c(N)ncnc54)O[C@@H]3CO)[C@@H](OP(=O)(S)OC[C@H]3O[C@@H](n4ccc(=O)[nH]c4=O)[C@H](O)[C@@H]3OP(=O)(S)OC[C@H]3O[C@@H](n4ccc5c(=O)[nH]c(N)nc54)[C@H](O)[C@@H]3OP(=O)(S)OC[C@H]3O[C@@H](n4cnc5c(N)ncnc54)[C@H](O)[C@@H]3OP(=O)(S)OC[C@H]3O[C@@H](n4ccc(N)nc4=O)[C@H](O)[C@@H]3OP(=O)(S)OC[C@H]3O[C@@H](n4ccc5c(=O)[nH]c(N)nc54)[C@H](O)[C@@H]3OP(=O)(S)OC[C@H]3O[C@@H](n4ccc(N)nc4=O)[C@H](O)[C@@H]3OP(=O)(S)OC[C@H]3O[C@@H](n4ccc(=O)[nH]c4=O)[C@H](O)[C@@H]3OP(=O)(S)OC[C@H]3O[C@@H](n4ccc(=O)[nH]c4=O)[C@H](O)[C@@H]3OP(=O)(S)OCC(O)COP(=O)(S)O[C@H]3[C@@H](O)[C@H](n4ccc(=O)[nH]c4=O)O[C@@H]3COP(=O)(S)O[C@H]3[C@@H](O)[C@H](n4ccc(=O)[nH]c4=O)O[C@@H]3COP(=O)(S)O[C@H]3[C@@H](O)[C@H](n4ccc(N)nc4=O)O[C@@H]3COP(=O)(S)O[C@H]3[C@@H](O)[C@H](n4ccc5c(=O)[nH]c(N)nc54)O[C@@H]3COP(=O)(S)O[C@H]3[C@@H](O)[C@H](n4ccc(N)nc4=O)O[C@@H]3COP(=O)(S)O[C@H]3[C@@H](O)[C@H](n4cnc5c(N)ncnc54)O[C@@H]3COP(=O)(S)O[C@H]3[C@@H](O)[C@H](n4ccc5c(=O)[nH]c(N)nc54)O[C@@H]3COP(=O)(S)O[C@H]3[C@@H](O)[C@H](n4ccc(=O)[nH]c4=O)O[C@@H]3COP(=O)(S)O[C@H]3[C@@H](O)[C@H](n4ccc(N)nc4=O)O[C@@H]3COP(=O)(S)O[C@H]3[C@@H](O)[C@H](n4cnc5c(N)ncnc54)O[C@@H]3COP(=O)(S)O[C@H]3[C@@H](O)[C@H](n4cnc5c(N)ncnc54)O[C@@H]3CO)[C@H]2O)c(=O)n1 (some centres not stated),Active,2200,Dose-dependent effect,Active,Active,42100,Active,Active,47,39,Dose-dependent effect,1020,5880,434,Dose-dependent effect,Dose-dependent effect,Active,Active,Activity [21]: Active; Activity [22]: 223 pg/mL; Activity [23]: 791 pg/mL; Activity [24]: Dose-dependent effect; Activity [25]: Active; Activity [26]: Dose-dependent effect
80,0.3,Nc1ccn([C@@H]2O[C@H](COP(=O)(S)O[C@H]3[C@@H](O)[C@H](n4cnc5c(N)ncnc54)O[C@@H]3COP(=O)(S)O[C@H]3[C@@H](O)[C@H](n4ccc5c(=O)[nH]c(N)nc54)O[C@@H]3COP(=O)(S)O[C@H]3[C@@H](O)[C@H](n4ccc(=O)[nH]c4=O)O[C@@H]3COP(=O)(S)O[C@H]3[C@@H](O)[C@H](n4ccc(=O)[nH]c4=O)O[C@@H]3COP(=O)(S)O[C@H]3[C@@H](O)[C@H](n4cnc5c(N)ncnc54)O[C@@H]3COP(=O)(S)O[C@H]3[C@@H](O)[C@H](n4cnc5c(N)ncnc54)O[C@@H]3CO)[C@@H](OP(=O)(S)OC[C@H]3O[C@@H](n4ccc5c(=O)[nH]c(N)nc54)[C@H](O)[C@@H]3OP(=O)(S)OC[C@H]3O[C@@H](n4ccc(N)nc4=O)[C@H](O)[C@@H]3OP(=O)(S)OC[C@H]3O[C@@H](n4ccc(=O)[nH]c4=O)[C@H](O)[C@@H]3OP(=O)(S)OC[C@H]3O[C@@H](n4ccc(=O)[nH]c4=O)[C@H](O)[C@@H]3OP(=O)(S)OCC(O)COP(=O)(S)O[C@H]3[C@@H](O)[C@H](n4ccc(=O)[nH]c4=O)O[C@@H]3COP(=O)(S)O[C@H]3[C@@H](O)[C@H](n4ccc(=O)[nH]c4=O)O[C@@H]3COP(=O)(S)O[C@H]3[C@@H](O)[C@H](n4ccc(N)nc4=O)O[C@@H]3COP(=O)(S)O[C@H]3[C@@H](O)[C@H](n4ccc5c(=O)[nH]c(N)nc54)O[C@@H]3COP(=O)(S)O[C@H]3[C@@H](O)[C@H](n4ccc(N)nc4=O)O[C@@H]3COP(=O)(S)O[C@H]3[C@@H](O)[C@H](n4cnc5c(N)ncnc54)O[C@@H]3COP(=O)(S)O[C@H]3[C@@H](O)[C@H](n4ccc5c(=O)[nH]c(N)nc54)O[C@@H]3COP(=O)(S)O[C@H]3[C@@H](O)[C@H](n4ccc(=O)[nH]c4=O)O[C@@H]3COP(=O)(S)O[C@H]3[C@@H](O)[C@H](n4ccc(=O)[nH]c4=O)O[C@@H]3COP(=O)(S)O[C@H]3[C@@H](O)[C@H](n4cnc5c(N)ncnc54)O[C@@H]3COP(=O)(S)O[C@H]3[C@@H](O)[C@H](n4cnc5c(N)ncnc54)O[C@@H]3CO)[C@H]2O)c(=O)n1 (some centres not stated),Active,2230,Dose-dependent effect,Active,Active,49600,Active,Active,117,104,Dose-dependent effect,453,5500,149,Dose-dependent effect,Dose-dependent effect,Active,Active,Activity [21]: Active; Activity [22]: 320 pg/mL; Activity [23]: 1750 pg/mL; Activity [24]: Dose-dependent effect; Activity [25]: Active; Activity [26]: Dose-dependent effect
